Shown are actives, neighbours in structure and some others; about 2.2% of the full set was active somewhere.
EBI2 antag = antagonists of human EBI2 receptor. inhibition, % at 5 µM. EBI2 beta-arrestin recruitment, luminescence, 7a,25-OHC stimulated. 0.81% of 360,000 active. P32249; in the data active = inhibition above about 38%;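 note: enzyme fragment complementation signal reports receptor beta-arrestin coupling in cells; 0% = agonist plus DMSO wells and 100% = wells without agonist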
CCR6 antag = CCR6 (human) receptor antagonism | CHO-K1 CCR6 PathHunter beta-arrestin, luminescence, CCL20-stimulated | inhibition, % at 20 µM | 0.49% of 340,000 active;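 active = compounds whose inhibition of the agonist-driven luminescence signal at 20 µM reaches about 50%, limit read from the data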;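 note: cells stimulated with CCL20 at 14 nM final; plate controls were DMSO with CCL20 for no effect and DMSO without agonist for full effect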
APJ antagonist = blocks the human apelin receptor APJ. inhibition, % at 20 µM. P35414. 0.32% of 330,000 active. CHO-K1 APJ beta-arrestin complementation, luminescence;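 active = inhibition above about 40% at 20 µM, limit read from the data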;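 note: cells challenged with 10 nM apelin-13 agonist together with compound; plate controls were apelin-13 plus DMSO wells for no effect and DMSO wells lacking apelin-13 for full effect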
Target sequence (P35414 whole entry, looked up): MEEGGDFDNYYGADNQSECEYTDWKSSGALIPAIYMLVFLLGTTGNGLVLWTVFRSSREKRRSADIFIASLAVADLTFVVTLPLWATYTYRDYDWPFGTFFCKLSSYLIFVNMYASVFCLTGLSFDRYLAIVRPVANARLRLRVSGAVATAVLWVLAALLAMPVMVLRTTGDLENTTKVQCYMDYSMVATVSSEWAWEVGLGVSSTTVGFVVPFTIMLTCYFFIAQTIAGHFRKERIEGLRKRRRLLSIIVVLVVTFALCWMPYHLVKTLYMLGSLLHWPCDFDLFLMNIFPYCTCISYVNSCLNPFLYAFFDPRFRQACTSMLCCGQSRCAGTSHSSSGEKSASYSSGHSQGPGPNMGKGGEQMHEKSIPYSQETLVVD
CXCR6 block = CXCR6 (human) receptor inhibition; inhibition, % at 20 µM; O00574; 0.36% of 360,000 active; CHO-K1 PathHunter CXCR6 beta-arrestin, luminescence; AID 602244; in the data active = inhibition above about 34%, passing the limit was not always enough;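 note: antagonist mode with CXCL16 agonist at 10 nM final; 0% = 10 nM CXCL16 with DMSO and 100% = unstimulated wells without agonist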
m5-HT2A agonist = agonists of mouse serotonin 5-HT2A receptor (HTR2A) | P35363 | CHO-K1 mHTR2A beta-arrestin complementation, luminescence; percent of 30 µM serotonin response | activation, % at 7.6 µM | 0.66% of 360,000 active | AID 624169;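 active = activation above a run cutoff, the mean activation of all tested compounds plus 3 SD, cut at about 14% in these data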;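 note: 0% = plate median of compound wells and 100% = 30 µM serotonin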
APJ agonist = APJ receptor agonism; 0.11% of 330,000 active; activation, % at 20 µM; CHO-K1 APJ PathHunter beta-arrestin, luminescence; 0% DMSO wells, 100% apelin;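 active = activation more than six SD over the plate average, tested at 20 µM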;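 note: 0% = DMSO alone and 100% = apelin-13 at 10 nM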
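Assay system: engineered CHO-K1 APJ arrestin reporter cells; Amount: 1000 CHO-K1 reporter cells seeded per well; Dosing: one dose, 20 µM compound, 1% DMSO; Times: compound stimulation 90 min at 25 °C, detection 60 min; Measured by: luminescent beta-gal fragment complementation, chemiluminescent substrate; Read-out: APJ–arrestin association signal; Controls: DMSO vs Apelin-13 10 nM.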
EBI2 antag conf = confirmation of human EBI2 receptor antagonists. 29% of 2,400 active. EBI2 beta-arrestin luminescence, 7a,25-OHC antagonism. inhibition, % at 5 µM. shares compounds with EBI2 antag;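 active = inhibition of at least 50%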
EBI2 ag = EBI2 agonism counter-screen. activation, % at 5 µM. 2,400 tested, under 10 active. shares compounds with EBI2 antag. EBI2-expressing cells, agonist mode, luminescence, 60 min; 0% vehicle, 100% 7α,25-dihydroxycholesterol control. AID 652000;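 active = activation of at least 50%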
bGal counter = beta-galactosidase inhibition counter-screen; shares compounds with EBI2 antag; 1% of 2,400 active; inhibition, % at 5 µM; AID 652176; purified beta-galactosidase, luminescent Galacton Star, 15 min;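 active = replicate-average signal at least 3 plate SD below neutral wells, shown as high inhibition, flagging enzyme-inhibiting false positives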;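 note: 0% = DMSO wells with enzyme and 100% = wells lacking enzyme; higher means stronger loss of beta-gal luminescence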
Starred values were filed as active, the others as inactive; / = no result shown.

SMILES	EBI2 antag	CCR6 antag	APJ antagonist	CXCR6 block	m5-HT2A agonist	APJ agonist	EBI2 antag conf	EBI2 ag	bGal counter
CCCCN1C(=O)/C(=C2\SC(N3CCCCC3)=NC2=O)c2ccccc21	-12.8	22.1	18.7	24.5	-1.9	-4.3	/	/	/
COc1ccc(CNC(=O)C2=C(C)C(=O)OC23CCC(C)CC3)cc1 (stereo not given)	8.4	20.5	17.1	2.0	-5.3	-0.7	/	/	/
CCOc1ccc(NC(=S)N(CCc2ccncc2)C(C)C)cc1	51.6*	-4.8	-3.9	-0.6	-2.3	-2.2	7.5	-1.1	4.4
COC(=O)[C@@]12C[C@@H](CC(=O)N3CCC(c4ccccc4)CC3)C(=O)N(Cc3ccc4c(c3)OCO4)C1=CCC(C)(C)C2	20.9	/	/	/	1.6	/	/	/	/
Cc1ccc2oc(=O)c3cnn(CC(=O)N4CCc5ccccc5C4)c3c2c1	46.8*	14.6	23.1	4.0	6.9	-0.5	15.4	-1.1	-13.0
COC(=O)c1ccc2nc(-c3ccco3)c(Cc3ccccc3)n2c1	19.4	/	/	4.7	-5.6	/	/	/	/
CCC(C)NC(=O)c1c(N)n(/N=C/c2ccccn2)c2nc3ccccc3nc12 (stereo not given)	26.9	-16.8	-13.3	-7.8	0.7	-0.9	/	/	/
COc1ccc(C(=O)C2CCN(C(=O)c3ccc(C)cc3)CC2)cc1	52.8*	-8.9	1.5	2.8	5.6	-2.3	47.1	-0.7	-19.4
Cc1ccc(C(=O)COc2nc(C)cc(C)c2C#N)cc1	-5.4	-1.9	1.6	2.4	5.7	0.8	/	/	/
COc1ccc2cc(-c3[nH]ncc3CN3CCCC3c3nonc3C)ccc2c1 (stereo not given)	45.9*	-2.3	-26.3	-3.0	-4.2	-0.4	27.8	0.3	5.6
O=C(c1ccco1)N1CCN(C(=O)c2cc3c(s2)-c2ccccc2OC3)CC1	69.6*	19.2	21.4	2.4	8.8	-1.1	62.1*	1.0	-1.1
O=C1C=C(c2cc3ccccc3s2)C[C@@H](c2ccc(F)cc2)C1	52.7*	8.6	11.2	-1.0	0.5	-4.6	44.5	-1.2	-8.3
COc1ccc(OCC(=O)N2CCN(C(=O)Cc3ccccc3)CC2)cc1	76.1*	9.0	5.1	0.7	0.5	-2.4	48.5	0.9	4.9
CN[C@H]1C[C@@H](c2ccccc2)N(C(C)=O)C[C@H]1CO	-6.5	/	/	-0.4	0.5	/	/	/	/
CC1(C(=O)NCc2ccc(Cl)cc2)CCN1C(=O)Cc1ccc(Cl)cc1Cl (stereo not given)	2.9	/	/	2.9	-8.6	/	/	/	/
Nc1nc(CSc2ccc(Cl)cc2)nc(N2CCCCC2)n1	44.3*	0.2	-30.6	-7.3	-4.3	-7.1	5.7	1.8	3.4
COc1ccccc1N1CCN(C(=O)c2cc(-c3cccc(Cl)c3)on2)CC1	72.1*	-4.3	-3.7	0.9	-1.2	-4.8	33.5	-2.0	-9.9
COc1ccc2[nH]c(C(=O)N3CCN(Cc4ccccc4)CC3)cc2c1OC	52.4*	5.9	15.7	-2.9	-1.3	-4.6	17.0	0.5	-9.6
CCNC(=O)C1(C)CCN(C(=O)c2cccc3ccccc23)C1 (stereo not given)	-11.6	/	/	-2.5	0.8	/	/	/	/
COc1cccc(C(C#N)NCCCNC(C#N)c2cccc(OC)c2OC)c1OC (stereo not given)	-4.2	3.8	/	0.1	3.9	/	/	/	/
CCCN1CCN(C(=O)c2ccc3[nH]c(C)c(C)c3c2)CC1	73.2*	/	/	0.5	-4.2	/	46.2	-0.7	-10.9
Cc1c(C(=O)N2CCN(c3ccccn3)CC2)oc2ccccc12	35.8*	3.9	-6.9	11.1	-1.5	-0.6	2.9	-2.1	-12.5
O=C(Nc1ccc(S(=O)(=O)NCC2CCCO2)cc1)C1CC(=O)N(c2ccccc2)C1 (stereo not given)	5.5	2.7	9.8	-0.5	1.8	-3.3	/	/	/
COCCNC(=O)C1(C)CCCN(Cc2csc(-c3ccc(Cl)cc3)n2)C1 (stereo not given)	7.7	/	/	6.3	-0.6	/	/	/	/

Compound activity: PubChem, several laboratories
